Bioassay records deposited in PubChem BioAssay by several laboratories.
HSF1 inh: HSF1 inhibitors in luciferase reporter cells, primary screen, cell-based, NIH3T3, luminescence; 300,000 compounds, 0.77% hits; NIH3T3-HGL HSE-luciferase, MG132-induced, luminescence 8 h; active compounds read low; activity change, negative = inhibition, % at 7.5 µM (by protocol); AID 2098, 2009;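 active = more than half of replicate wells show activity change below -50%, luminescence cut by over half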;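 also: luciferase reports HSF-1 transcriptional activity via heat shock element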
T cruzi repl: inhibitors of intracellular T. cruzi growth, primary screen, luminescence, NIH3T3 host cells. T. cruzi beta-gal in NIH3T3, 90 h. inhibition, % (no concentration beside the values). 300,000 compounds, 1.4% hits. AID 1885, 2009;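 active = mean inhibition across valid replicates above about 55%, limit read from the data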;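 also: signal also drops with host cell toxicity which is not excluded here; higher percent means less beta-gal luminescence so fewer parasites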
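System: Mouse NIH/3T3 fibroblasts infected with β-gal-expressing T. cruzi Tulahuen C4 | Quantity: NIH/3T3 cells, 5,000 per well | Reagent: 5000 reporter trypomastigotes per well | Dosing: Compound pinned at 50 nL/well, DMSO | Schedule: 3 h host attachment, then at least 90 h co-culture | Detection: GalScreen luminescence, 60 min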
Hsp70 act: Hsp70 transcriptional activators, primary screen, cell-based, HeLa, Hsp70 promoter luciferase, luminescence, 10 µM | HeLa Hsp70 promoter luciferase reporter; scaled: vehicle 0, proteasome-inhibitor control 100% | activation, % at 10 µM | 200,000 compounds, 0.04% hits | AID 1203, 2008;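 active = activation above the mean across all tested compounds plus 3 SD, cutoff set per campaign, cut at about 5.5% in these data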
L major viab: Leishmania major promastigote growth inhibition, primary screen; 200,000 compounds, 9% hits; Leishmania major promastigotes, resazurin fluorescence viability; inhibition, % at 10 µM; in the data active = inhibition above about 50%;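 also: promastigotes grown with compound for 44 hours at 28 °C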
HSF1 activator: HSF-1 activators, primary screen, NIH3T3-HGL cells, MG132 stress, luminescence, single point. NIH3T3-HGL HSF-1 luciferase reporter, 8 h; 100% = twice DMSO control signal. activation, % at 9 µM. 300,000 compounds, 1.7% hits. AID 504408, 2011;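 active = mean replicate activation of at least 50% with a set share of replicates each reaching 50%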
Each line names hits and unclear results; the compound was inactive in the other large screens. Many of the other results were omitted from the sample, so hits are more common in it than they were.

Nc1ccccc1Nc1cc(-c2ccccc2)nn1-c1cccc(Cl)c1	T cruzi repl 58
O=C(CC(SCCO)c1ccc(F)cc1)c1ccco1 (configuration not stated)	L major viab 83.7
O=C(O)/C=C\C(=O)NC1CCCCC1	none
CCn1c(=O)n(CC)c2cc(S(=O)(=O)Nc3c(C)cccc3C)ccc21	L major viab 98.4
CCN(CC)CCSc1nnc2c3cc(C)ccc3n(Cc3ccccc3)c2n1	T cruzi repl 57.5 (no result: Hsp70 act, L major viab)
COc1ccc(CN2C(=O)C(=O)N(CC(N)=O)C2=O)cc1	none
COc1ccc2o/c(=N/NC(=O)c3cccs3)c(C(N)=O)cc2c1	HSF1 activator 56
Cc1ccnc(Cc2ccccc2)n1	none (no result: Hsp70 act, L major viab)
COc1ccc(N(CC(=O)Nc2ccc(S(=O)(=O)N3CCOCC3)cc2)S(=O)(=O)c2ccc(F)cc2)cc1	none
O=C(CCS(=O)(=O)c1ccc(Br)cc1)NC1CCCCCC1	none (no result: Hsp70 act, L major viab)
C[C@]12CCC3C(CC=C4C[C@@H](O)CC[C@@]43C)C1CCC2[C@]1(C)CCC(=O)O1 (some centres not stated)	none
Cc1cc(C)n(CC(O)CN(c2ccccc2)S(=O)(=O)c2ccccc2)n1 (configuration not stated)	none
CCn1nc(C)cc1-c1nnc(SCC(=O)Nc2ccccc2)n1CCCOC	none (no result: Hsp70 act, L major viab)
COc1ccc(Br)cc1S(=O)(=O)Nc1ncccc1C	HSF1 inh -88
Cc1c(/C(O)=C2/C(=O)C(=O)N(Cc3cccnc3)C2c2ccccn2)cnn1-c1ccccc1 (configuration not stated)	HSF1 inh -76
CC(C)(C)c1nc(SCC(=O)Nc2nc3c(s2)CCCC3)c2ccccc2n1	T cruzi repl 59.2, L major viab 79.8
COc1cccc(OC)c1C(=O)Oc1ccc2c(c1)O/C(=C\c1ccncc1)C2=O	L major viab 93.8
CC(NC(=O)COC(=O)Cc1ccccc1[N+](=O)[O-])c1ccccc1 (configuration not stated)	L major viab 60.2
Cc1nc(Nc2nc3ccccc3o2)nc(C)c1C	none
Cc1nc(CSc2ccc(Br)cc2)cs1	none (no result: Hsp70 act, L major viab)
C(=C\c1ccccc1)/C=N/Nc1nc(N2CCOCC2)nc(N2CCOCC2)n1	none
COc1ccc2c([N+](=O)[O-])c(Cl)[nH]c2c1	none
COc1ccc(NC(=O)CCS(=O)(=O)c2ccc3c(c2)oc(=O)n3C)cc1	none (no result: Hsp70 act, L major viab)
Cc1ccc(Cl)c(OCC(=O)Nc2ccc(S(=O)(=O)NC3=NCCCCC3)cc2)c1	none (no result: Hsp70 act, L major viab)
O=C(NCCCn1ccnc1)C(=O)NCC1OCCCN1S(=O)(=O)c1ccc(Cl)cc1 (configuration not stated)	L major viab 51
CN1CCN(c2ccc(C(=O)c3ccccc3)cc2[N+](=O)[O-])CC1	T cruzi repl 56, L major viab 81
COc1ccc(CCN2C(=O)C3C4CC(C5C(C(=O)N/N=C\c6ccc(Cl)cc6)=NOC45)C3C2=O)cc1OC (configuration not stated)	none
O=C(NCCOCCNC(=O)OCc1ccccc1)OCc1ccccc1	none
COc1cccc(C2Nc3ccccc3C(=O)N2c2ccc(F)cc2)c1O (configuration not stated)	HSF1 activator 67 (no result: Hsp70 act, L major viab)
O=C(Nc1ccccc1)c1ccc(NC2CCCCC2)c(S(=O)(=O)N2CCOCC2)c1	L major viab 61
Cc1ccc(NC(=S)N(CCCN2CCCC(C)C2)Cc2ccco2)cc1C (configuration not stated)	L major viab 96
COc1cc(/C=N/NC(N)=S)ccc1OCc1ccc(C)cc1	T cruzi repl 58, L major viab 100
Cc1ccccc1NC(=O)c1cccc(Cn2cc(Br)c([N+](=O)[O-])n2)c1	none
CCOC(=O)N(Cc1ccccc1)Cc1ccc(C(=O)N[C@@H](Cc2ccccc2)C(=O)O)cc1	none (no result: Hsp70 act, L major viab)
CC(=O)Nc1ccc(S(=O)(=O)Nc2nc3ccccc3nc2Nc2ccc3ccccc3c2)cc1	HSF1 activator 105.7
